Data from ChEMBL document CHEMBL1208755, “5-Nitro-2-furoic acid hydrazones: design, synthesis and in vitro antimycobacterial evaluation against log and starved phase cultures” (Bioorg Med Chem Lett, 2010).
Values after ≈ are worked out from the molar mass of the structure shown.

Columns and labels:
[1] = Antimicrobial activity aagainst Mycobacterium sp. Mc2 in presence of acetate; type: functional
[2] = Antimicrobial activity aagainst Mycobacterium sp. Mc2 in log phase assessed as inhibition of growth; type: functional
Summary of the method: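 Agar dilution along the lines of NCCLS guidance, run in duplicate on log-phase cultures. MIC is the lowest compound concentration that gives complete inhibition of bacterial growth.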

[3] = system: Mycobacterium tuberculosis; test: Antimicrobial activity aagainst Mycobacterium tuberculosis ATCC 14468 in log phase by agar dilution method; type: functional
Summary of the method: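 M. tuberculosis log-phase cultures were tested by agar dilution following NCCLS-type guidance, in duplicate. MIC was taken as the lowest concentration giving complete inhibition of bacterial growth.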

[4] = system: Mycobacterium tuberculosis; test: Antimicrobial activity aagainst Mycobacterium tuberculosis ATCC 14468 in starved phase by agar dilution method; type: functional
Summary of the method: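 Six-week nutrient-starved M. tuberculosis cells were tested by agar dilution in duplicate, following a literature procedure. MIC was taken as the lowest concentration giving complete inhibition of growth.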

[5] = Cytotoxicity against african green monkey Vero cells after 72 hrs by MTT assay; type: cell-based; conditions: chlorocebus sabaeus
[6] = molecular target: T1, Isocitrate lyase (Mycobacterium tuberculosis) (UniProt P9WKK7); test: Percent inhibition of Mycobacterium tuberculosis isocitrate lyase (ICL) at 10 uM
T1 sequence (whole entry): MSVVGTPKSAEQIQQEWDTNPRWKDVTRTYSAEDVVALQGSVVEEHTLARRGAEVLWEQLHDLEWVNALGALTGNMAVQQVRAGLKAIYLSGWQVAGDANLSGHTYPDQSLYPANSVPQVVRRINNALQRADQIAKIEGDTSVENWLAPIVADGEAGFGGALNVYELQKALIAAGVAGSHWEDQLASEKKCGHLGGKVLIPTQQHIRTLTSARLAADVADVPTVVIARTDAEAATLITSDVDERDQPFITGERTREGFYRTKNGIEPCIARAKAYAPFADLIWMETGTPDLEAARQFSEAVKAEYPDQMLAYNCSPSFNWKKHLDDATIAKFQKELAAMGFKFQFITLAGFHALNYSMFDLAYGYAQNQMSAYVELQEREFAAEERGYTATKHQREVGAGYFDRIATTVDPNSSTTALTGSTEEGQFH
Summary of the method: (§1)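 Isocitrate lyase activity was measured at 37 °C with phenylhydrazine present, reading glyoxylate-phenylhydrazone formation at 324 nm. Percent inhibition was determined at a single concentration.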

[7] = molecular target: T1, Isocitrate lyase (Mycobacterium tuberculosis); test: Percent inhibition of Mycobacterium tuberculosis isocitrate lyase (ICL) at 100 uM; summary of the method: as §1

SMILES | MIC [1] [µM] | MIC [2] [µM] | MIC [3] [µM] | MIC [4] [µM] | CC50 at 72 h [5] [µM] | inhibition [6] [%] | inhibition [7] [%]
O=C(N/N=C/c1ccc(Cl)cc1)c1ccc([N+](=O)[O-])o1 | 10.7 | 42.6 (≈ 12.5 µg/mL) | 21.3 (≈ 6.25 µg/mL) | – | – | – | –
C/C(=N\NC(=O)c1ccc([N+](=O)[O-])o1)c1ccc(F)cc1 | 42.9 | 21.5 (≈ 6.25 µg/mL) | 5.35 (≈ 1.56 µg/mL) | 21.5 (≈ 6.25 µg/mL) | 215 | 28.1 | –
C/C(=N\NC(=O)c1ccc([N+](=O)[O-])o1)c1ccc([N+](=O)[O-])cc1 | 19.6 | 19.6 (≈ 6.25 µg/mL) | 9.84 (≈ 3.13 µg/mL) | 19.6 (≈ 6.25 µg/mL) | > 197 | 48.9 | –
O=C(N/N=C/c1ccccc1C(F)(F)F)c1ccc([N+](=O)[O-])o1 | 9.56 | 4.76 (≈ 1.56 µg/mL) | 4.76 (≈ 1.56 µg/mL) | 19.1 (≈ 6.25 µg/mL) | > 191 | 30.1 | –
O=C(N/N=C/c1ccccc1[N+](=O)[O-])c1ccc([N+](=O)[O-])o1 | 10.3 | 10.3 (≈ 3.13 µg/mL) | 10.3 (≈ 3.13 µg/mL) | 41.1 (≈ 12.5 µg/mL) | 206 | 46.8 | –
O=C(N/N=C/c1ccco1)c1ccc([N+](=O)[O-])o1 | 25.1 | 50.2 (≈ 12.5 µg/mL) | 25.1 (≈ 6.25 µg/mL) | – | – | – | –
CO[C@H]1/C=C/O[C@@]2(C)Oc3c(C)c(O)c4c(O)c(c(/C=N/N5CCN(C)CC5)c(O)c4c3C2=O)NC(=O)/C(C)=C\C=C\[C@H](C)[C@H](O)[C@@H](C)[C@@H](O)[C@@H](C)[C@H](OC(C)=O)[C@@H]1C [RIFAMPIN] | > 15.2 | 1.89 (≈ 1.56 µg/mL) | 0.48 (≈ 0.395 µg/mL) | > 15.2 | > 75.9 | – | –
C/C(=N\NC(=O)c1ccc([N+](=O)[O-])o1)c1ccc(Br)cc1 | 4.43 | 17.8 (≈ 6.25 µg/mL) | 8.88 (≈ 3.13 µg/mL) | 17.8 (≈ 6.25 µg/mL) | > 178 | 73.1 | –
O=C(N/N=C/c1ccc([N+](=O)[O-])cc1)c1ccc([N+](=O)[O-])o1 | 20.6 | 82.2 (≈ 25 µg/mL) | 20.6 (≈ 6.25 µg/mL) | – | – | – | –
O=C(O)CC[N+](=O)[O-] | – | – | – | – | – | – | 63.2
O=C(N/N=C/c1c(Cl)cccc1Cl)c1ccc([N+](=O)[O-])o1 | 38.1 | 76.2 (≈ 25 µg/mL) | 19 (≈ 6.25 µg/mL) | – | – | – | –
O=C(N/N=C/c1ccc([N+](=O)[O-])o1)c1ccc([N+](=O)[O-])o1 | 5.3 | 0.68 (≈ 0.2 µg/mL) | 2.65 (≈ 0.78 µg/mL) | 10.6 (≈ 3.13 µg/mL) | 213 | 86.8 | –
O=C(N/N=C/c1ccc(F)cc1)c1ccc([N+](=O)[O-])o1 | 45.1 | 90.2 (≈ 25 µg/mL) | 22.5 (≈ 6.25 µg/mL) | – | – | – | –
O=C(N/N=C/c1cccc(Br)c1)c1ccc([N+](=O)[O-])o1 | 37 | 37 (≈ 12.5 µg/mL) | 18.5 (≈ 6.25 µg/mL) | – | – | – | –
O=C(N/N=C/c1ccc(Br)cc1)c1ccc([N+](=O)[O-])o1 | 37 | 73.9 (≈ 25 µg/mL) | 18.5 (≈ 6.25 µg/mL) | – | – | – | –
C/C(=N\NC(=O)c1ccc([N+](=O)[O-])o1)c1ccc(C)cc1 | 43.5 | 43.5 (≈ 12.5 µg/mL) | 10.9 (≈ 3.13 µg/mL) | 43.5 (≈ 12.5 µg/mL) | > 218 | 32.5 | –
NNC(=O)c1ccncc1 [ISONIAZID] | > 91.1 | 45.6 (≈ 6.25 µg/mL) | 0.72 (≈ 0.0987 µg/mL) | > 91.1 | > 456 | – | –
Cc1ccc(/C=N/NC(=O)c2ccc([N+](=O)[O-])o2)cc1 | 22.9 | 45.7 (≈ 12.5 µg/mL) | 11.4 (≈ 3.13 µg/mL) | 91.5 (≈ 25 µg/mL) | > 229 | 19.8 | –
O=C(N/N=C/c1ccccc1)c1ccc([N+](=O)[O-])o1 | 48.2 | 192 (≈ 49.8 µg/mL) | 48.2 (≈ 12.5 µg/mL) | – | – | – | –
COc1ccc(/C=N/NC(=O)c2ccc([N+](=O)[O-])o2)cc1 | 21.6 | 43.2 (≈ 12.5 µg/mL) | 21.6 (≈ 6.25 µg/mL) | – | – | – | –
C/C(=N\NC(=O)c1ccc([N+](=O)[O-])o1)c1ccccc1O | > 43.2 | > 43.2 | > 43.2 | – | – | – | –
O=C(N/N=C/c1ccc(O)cc1)c1ccc([N+](=O)[O-])o1 | 45.4 | > 45.4 | > 45.4 | – | – | – | –
C/C(=N\NC(=O)c1ccc([N+](=O)[O-])o1)c1ccccc1 | 45.7 | 45.7 (≈ 12.5 µg/mL) | 11.4 (≈ 3.13 µg/mL) | 45.7 (≈ 12.5 µg/mL) | > 229 | 34.9 | –
COc1cc(/C=N/NC(=O)c2ccc([N+](=O)[O-])o2)ccc1O | 20.5 | 81.9 (≈ 25 µg/mL) | 41 (≈ 12.5 µg/mL) | – | – | – | –
